Laboratory results reported in ChEMBL document CHEMBL2396654, “Discovery, synthetic methodology, and biological evaluation for antiphotoaging activity of bicyclic[1,2,3]triazoles: in vitro and in vivo studies” (2013).
Active and inactive are the calls of the source. No cut-off for these calls is given here.

How the values were obtained:
[1] = Antiphotoaging activity in HDF assessed as protection against 6 J/cm'2 UVA-induced reduction of cell survival at 5 uM treated 4 hrs before UVA irradiation measured after 24 hrs by MTT assay relative to control; assay type: functional; conditions: Homo sapiens, light or radiation study, read-out: Survival
Outline: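 Normal human dermal fibroblasts (passages 5–10) seeded at 10 000 cells/well, grown overnight, exposed to compound at 5 μM for 4 h, then rinsed and irradiated in PBS with 6 J/cm2 UVA (365 nm lamp, 4.762 mW/cm2), after which medium was restored. After 24 h, MTT added for 2 h at 37 °C; formazan dissolved in DMSO, OD 540 nm. Reported as mean ± SD; three independent experiments, triplicate.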

HDF [2] = experiment: Antiphotoaging activity in HDF assessed as reduction of 6 J/cm'2 UVA-induced senescence-associated-beta-gal positive cells treated 4 hrs before UVA irradiation using 5-bromo-4-chloro-3-indoyl-beta-galactoside staining by microscopic analysis; assay type: functional; conditions: Homo sapiens
HDF [3] = experiment: Effect on fibronectin mRNA expression in HDF by quantitative RT-PCR analysis; assay type: functional; conditions: Homo sapiens
Outline: (§1)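 Fibroblasts treated with compound alone, UVA alone, or both. Total RNA extracted with Trizol; 2 μg reverse-transcribed. SYBR Green real-time qPCR with 0.3 μM each primer and 100 ng cDNA. GAPDH listed among the amplified genes.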

HDF [4] = experiment: Effect on mitochondrial membrane potential in HDF at 5 uM after 4 hrs using DiOC6 staining by flow cytometry; assay type: functional; conditions: Homo sapiens
Outline: (§2)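 Normal fibroblasts (passages 5–10) pretreated 4 h at 5 μM or at various concentrations, then 6 J/cm2 UVA given in PBS (365 nm lamp, 4.762 mW/cm2) or sham-irradiated. Cells trypsinized, pelleted, stained with DiOC6 30 min at room temperature, washed, resuspended in PBS. Read at once by flow cytometry, FL-1 530/30 nm. Three independent experiments.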

HDF [5] = experiment: Antiphotoaging activity in HDF assessed as protection against 6 J/cm'2 UVA-induced reduction of TIMP-1 mRNA expression treated 4 hrs before UVA irradiation by quantitative RT-PCR analysis; assay type: functional; conditions: Homo sapiens; outline: as §1
Mus musculus = organism: Mus musculus; experiment: Antiphotoaging activity in ICR mouse assessed as reduction of 3 J/cm'2 UVA-induced epidermal hypertrophy at 0.5 gram per square in dorsal skin immediately after UVA irradiation 3 times a week for up to 12 weeks; assay type: functional, organism-based
Outline: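 Female ICR mice, six weeks old, n = 4 per group, dorsal skin shaved. Given 3 J/cm2 UVA (4.762 mW/cm2), then 0.1% emulsion (Tefose 63 base) applied topically at 0.5 g per square right after irradiation. Done three times weekly for up to 12 weeks (total 108 J/cm2). Skin taken after final irradiation for histology.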

HDF [6] = experiment: Antiphotoaging activity in HDF assessed as protection against 6 J/cm'2 UVA-induced reduction of COL1alpha1 mRNA expression treated 4 hrs before UVA irradiation by quantitative RT-PCR analysis; assay type: functional; conditions: Homo sapiens; outline: as §1
HDF [7] = experiment: Antiphotoaging activity in HDF assessed as protection against 6 J/cm'2 UVA-induced reduction of procollagen 1 type 1 mRNA expression treated 4 hrs before UVA irradiation by quantitative RT-PCR analysis; assay type: functional; conditions: Homo sapiens; outline: as §1
HDF [8] = experiment: Antiphotoaging activity in HDF assessed as protection against 6 J/cm'2 UVA-induced reduction of cell proliferation at 1 to 5 uM measured after 24 hrs by irradiation by MTT assay; assay type: functional; conditions: Homo sapiens, TDE = time-dependent effect
Outline: (§3)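 Fibroblasts seeded at 10 000 cells/well and left overnight. Pretreated with 0, 1, 2.5 or 5 μM for 2 or 4 h, then given 6 J/cm2 UVA in PBS; medium added back. After 24 h, MTT 2 h at 37 °C, formazan dissolved in DMSO, OD read at 540 nm. Three independent experiments.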

HDF [9] = experiment: Antiphotoaging activity in HDF assessed as protection against 6 J/cm'2 UVA-induced increase of MMP-1 protein expression treated 4 hrs before UVA irradiation by Western blot analysis; assay type: functional; conditions: Homo sapiens
Outline: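 Fibroblasts pretreated with 5 μM, then given 6 J/cm2 UVA. Lysed in ice-cold RIPA with protease and phosphatase inhibitors; protein measured by Bradford. Immunoblot with rabbit monoclonal anti-MMP-1, actin as loading control. HRP secondary, chemiluminescence detection, densitometry. Three independent experiments.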

HDF [10] = experiment: Antiphotoaging activity in HDF assessed as protection against 6 J/cm'2 UVA-induced reduction of elastin mRNA expression treated 4 hrs before UVA irradiation by quantitative RT-PCR analysis; assay type: functional; conditions: Homo sapiens; outline: as §1
HDF [11] = experiment: Effect on COL1alpha1 mRNA expression in HDF by quantitative RT-PCR analysis; assay type: functional; conditions: Homo sapiens; outline: as §1
HDF [12] = experiment: Effect on procollagen 1 type 1 mRNA expression in HDF by quantitative RT-PCR analysis; assay type: functional; conditions: Homo sapiens; outline: as §1
HDF [13] = experiment: Effect on senescence-associated-beta-gal expression in HDF using 5-bromo-4-chloro-3-indoyl-beta-galactoside staining by microscopic analysis; assay type: functional; conditions: Homo sapiens
HDF [14] = experiment: Antiphotoaging activity in HDF assessed as increase of 6 J/cm'2 UVA-induced mitochondrial membrane potential treated 4 hrs before UVA irradiation using DiOC6 staining by flow cytometry; assay type: functional; conditions: Homo sapiens; outline: as §2
HDF [15] = experiment: Effect on ROS production in HDF at 5 uM after 4 hrs using DCFH-DA staining by flow cytometry; assay type: functional; conditions: Homo sapiens
Outline: (§4)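 Fibroblasts treated 4 h at 5 μM or at various concentrations, then exposed to 6 J/cm2 UVA in PBS (365 nm peak) or sham-irradiated. Loaded with DCFH-DA 10 μM for 30 min at 37 °C. DCF fluorescence read by flow cytometry on FL-1. Three independent experiments.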

HDF [16] = experiment: Antiphotoaging activity in HDF assessed as reduction of 6 J/cm'2 UVA-induced ROS production treated 4 hrs before UVA irradiation using DCFH-DA staining by flow cytometry; assay type: functional; conditions: Homo sapiens; outline: as §4
HDF [17] = experiment: Antiphotoaging activity in HDF assessed as protection against 6 J/cm'2 UVA-induced increase of MMP-1 mRNA expression treated 4 hrs before UVA irradiation by quantitative RT-PCR analysis; assay type: functional; conditions: Homo sapiens; outline: as §1
HDF [18] = experiment: Antiphotoaging activity in HDF assessed as protection against 6 J/cm'2 UVA-induced reduction of cell proliferation treated 2 to 4 hrs before UVA irradiation measured after 24 hrs by MTT assay; assay type: functional; conditions: Homo sapiens; outline: as §3
HDF [19] = experiment: Effect on TIMP-1 mRNA expression in HDF by quantitative RT-PCR analysis; assay type: functional; conditions: Homo sapiens; outline: as §1
HDF [20] = experiment: Effect on MMP-1 mRNA expression in HDF by quantitative RT-PCR analysis; assay type: functional; conditions: Homo sapiens; outline: as §1
HDF [21] = experiment: Antiphotoaging activity in HDF assessed as protection against 6 J/cm'2 UVA-induced reduction of ATP level at 5 uM treated 4 hrs before UVA irradiation by bioluminescent assay; assay type: functional; conditions: Homo sapiens
Outline: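 Fibroblasts exposed 4 h to compound at 5 μM, then irradiated with 6 J/cm2 UVA in PBS. Cells lysed at once and debris spun off. Supernatant ATP measured by luciferin–luciferase bioluminescence. Expressed as percent of unirradiated, untreated control. Three independent experiments.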

HDF [22] = experiment: Effect on elastin mRNA expression in HDF by quantitative RT-PCR analysis; assay type: functional; conditions: Homo sapiens; outline: as §1
HDF [23] = experiment: Antiphotoaging activity in HDF assessed as protection against 6 J/cm'2 UVA-induced reduction of fibronectin mRNA expression treated 4 hrs before UVA irradiation by quantitative RT-PCR analysis; assay type: functional; conditions: Homo sapiens; outline: as §1

Compound: Fc1ccccc1C#Cc1nnn2c1CCCC2
- viability at 5 µM [1]: 78.9%

Compound: Nc1ccccc1C#Cc1nnn2c1CCC2
- viability at 5 µM [1]: 71.2%

Compound: Nc1ccccc1-c1nnn2c1CCCC2
- viability at 5 µM [1]: 61%

Compound: CCc1ccc(C#Cc2nnn3c2CCCC3)cc1
- viability at 5 µM [1]: 55.7%

Compound: COc1cccc(-c2nnn3c2CCCC3)c1
- viability at 5 µM [1]: 63.7%

Compound: COc1ccc(C#Cc2nnn3c2CCCC3)cc1
- viability at 5 µM [1]: 73%

Compound: O=[N+]([O-])c1cccc(C#Cc2nnn3c2CCCC3)c1
- viability at 5 µM [1]: 71.3%

Compound: COc1cccc(C#Cc2nnn3c2CCCC3)c1
- viability at 5 µM [1]: 61.9%

Compound: O=[N+]([O-])c1ccc(C#Cc2nnn3c2CCC3)cc1
- viability at 5 µM [1]: 84.1%

Compound: Fc1ccccc1C#Cc1nnn2c1CCC2
- viability at 5 µM [1]: 75.2%

Compound: C(#Cc1nnn2c1CCCC2)c1ccccc1
- viability at 5 µM [1]: 68.7%

Compound: COc1ccc(-c2nnn3c2CCCC3)cc1
- viability at 5 µM [1]: 54%

Compound: c1ccc(-c2nnn3c2CCCC3)cc1
- viability at 5 µM [1]: 57%

Compound: CCc1ccc(C#Cc2nnn3c2CCC3)cc1
- viability at 5 µM [1]: 80.7%

Compound: c1ccc(-c2nnn3c2CCC3)cc1
- viability at 5 µM [1]: 61.1%

Compound: O=[N+]([O-])c1cccc(C#Cc2nnn3c2CCC3)c1
- viability at 5 µM [1]: 88.2%

Compound: COc1cccc(-c2nnn3c2CCC3)c1
- viability at 5 µM [1]: 58%

Compound: O=[N+]([O-])c1cccc(-c2nnn3c2CCCC3)c1
- viability at 5 µM [1]: 62%

Compound: O=[N+]([O-])c1ccc(-c2nnn3c2CCC3)cc1
- viability at 5 µM [1]: 70%

Compound: O=[N+]([O-])c1ccc(-c2nnn3c2CCCC3)cc1
- viability at 5 µM [1]: 52%

Compound: C(#Cc1nnn2c1CCC2)c1ccccc1
- viability at 5 µM [1]: 62.7%

Compound: COc1ccc(-c2nnn3c2CCC3)cc1
- viability at 5 µM [1]: 70.3%

Compound: COc1cccc(C#Cc2nnn3c2CCC3)c1
- Activity (HDF [2]): Active
- Activity (HDF [3]): inactive
- Activity (HDF [4]): inactive
- Activity (HDF [5]): Active
- Activity (Mus musculus): Active
- Activity (HDF [6]): Active
- Activity (HDF [7]): Active
- Activity (HDF [8]): tde
- Activity (HDF [9]): Active
- Activity (HDF [10]): Active
- Activity (HDF [11]): inactive
- Activity (HDF [12]): inactive
- Activity (HDF [13]): inactive
- viability at 5 µM [1]: 95.3%
- Activity (HDF [14]): Dose-dependent effect
- Activity (HDF [15]): inactive
- Activity (HDF [16]): Dose-dependent effect
- Activity (HDF [17]): Active
- Activity (HDF [18]): Dose-dependent effect
- Activity (HDF [19]): inactive
- Activity (HDF [20]): inactive
- Activity (HDF [21]): Active
- Activity (HDF [22]): inactive
- Activity (HDF [23]): Active

Compound: O=[N+]([O-])c1cccc(-c2nnn3c2CCC3)c1
- viability at 5 µM [1]: 52.8%

Compound: COc1ccc(C#Cc2nnn3c2CCC3)cc1
- viability at 5 µM [1]: 73.2%
